From ChEMBL document CHEMBL4402595, “Discovery of Orally Bioavailable Chromone Derivatives as Potent and Selective BRD4 Inhibitors: Scaffold Hopping, Optimization, and Pharmacological Evaluation” (J Med Chem, 2020) come the findings set out here.

Data set [1] deals with Mus musculus. Nature of the data set: Antiinflammatory activity in C57BL6/J mouse model of TLR3-induced acute airway inflammation assessed as inhibition of elevated IL-6 levels in BALF at 10 mg/kg, po pre-treated 1 day before poly(I:C) stimulation followed by compound re-dosing at 10 mg/kg, po before another poly(I:C) stimulation and measured after 1 day post last poly(I:C) stimulation by cytokine Bio-Plex assay. It is filed as functional, organism-based. The essentials: (§1)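 Male C57BL/6J mice, 12 weeks old, 5 per group, dosed 10 mg/kg the day before and again immediately before intranasal poly(I:C) (300 μg in 50 μL PBS). BALF was collected 1 day later by two 1 mL PBS lavages and centrifuged at 800 × g for 5 min at 4 °C. Supernatant cytokines were measured by multiplex bead immunoassay against recombinant standards in triplicate.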

Data set [2] is described as follows: Cmax in Sprague-Dawley rat at 20 mg/kg, po measured after 2 to 26 hrs. It is filed as ADME, organism-based. Set-up: dose 20 mg/kg, route oral. As to conditions: in vivo.
Data set [3] has as its system Mus musculus. Kind of data set: Antiinflammatory activity in C57BL6/J mouse model of TLR3-induced acute airway inflammation assessed as inhibition of elevated KC gene expression in lung at 10 mg/kg, po pre-treated 1 day before poly(I:C) stimulation followed by compound re-dosing at 10 mg/kg, po before another poly(I:C) stimulation and measured after 1 day post last poly(I:C) stimulation. It is filed as functional, organism-based. The procedure, abridged: (§2)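 Male C57BL/6J mice, 12 weeks old, 5 per group, dosed 10 mg/kg one day before challenge and again immediately before intranasal poly(I:C) (300 μg in 50 μL PBS). Controls were vehicle alone and poly(I:C) alone. Lungs were taken 1 day later. Gene expression in lung tissue was measured by qRT-PCR, normalized to PPIA.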

In data set [4] the test system is Mus musculus. Nature of the data set: In-vivo inhibition of BRD4 in C57BL6/J mouse model of TLR3-induced acute airway inflammation assessed as reduction in H3K122Ac levels in lung at 10 mg/kg, po pre-treated 1 day before poly(I:C) stimulation followed by compound re-dosing at 10 mg/kg, po before another poly(I:C) stimulation and measured after 1 day post last poly(I:C) stimulation by immunofluorescence staining. It is filed as functional, organism-based. The essentials:
(§3)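 Male C57BL/6J mice, 5 per group, dosed 10 mg/kg before and again at intranasal poly(I:C) challenge (300 μg). Lungs were taken 1 day later, paraffin sections made, and antigen retrieved at pH 9.0. Sections were stained with anti-acetyl-H3K122 and an Alexa 568 secondary with DAPI, imaged by confocal at 63×, and total fluorescence reported as fold change.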

The test system of data set [5] is Mus musculus. Nature of the data set: Antiinflammatory activity in C57BL6/J mouse model of TLR3-induced acute airway inflammation assessed as inhibition of elevated ISG54 gene expression in lung at 10 mg/kg, po pre-treated 1 day before poly(I:C) stimulation followed by compound re-dosing at 10 mg/kg, po before another poly(I:C) stimulation and measured after 1 day post last poly(I:C) stimulation. It is filed as functional, organism-based. The procedure, abridged:
as §2

In data set [6] the test system is Mus musculus. Kind of data set: Antiinflammatory activity in C57BL6/J mouse model of TLR3-induced acute airway inflammation assessed as inhibition of elevated IL6 gene expression in lung at 10 mg/kg, po pre-treated 1 day before poly(I:C) stimulation followed by compound re-dosing at 10 mg/kg, po before another poly(I:C) stimulation and measured after 1 day post last poly(I:C) stimulation. It is filed as functional, organism-based. The procedure, abridged:
as §2

Data set [7] is described as follows: AUC (0 to t) in Sprague-Dawley rat at 10 mg/kg, iv measured after 2 to 26 hrs. It is filed as ADME, organism-based. The note with it: in vivo.
The test system of data set [8] is Mus musculus. Nature of the data set: Antiinflammatory activity in C57BL6/J mouse model of TLR3-induced acute airway inflammation assessed as inhibition of elevated total cells in BALF at 10 mg/kg, ip pre-treated 1 day before poly(I:C) stimulation followed by compound re-dosing at 10 mg/kg, ip before another poly(I:C) stimulation and measured after 1 day post last poly(I:C) stimulation. It is filed as functional, organism-based. The essentials:
(§4)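 Male C57BL/6J mice, 12 weeks old, 5 per group, dosed 10 mg/kg one day before and again immediately before intranasal poly(I:C) (300 μg/50 μL PBS). BALF was collected 1 day later. Total viable cells were counted by trypan blue with a hemocytometer. Neutrophils were counted as a differential of 300 cells on Wright-Giemsa stained cytospins.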

For data set [9], the system named is Mus musculus. Kind of data set: Antiinflammatory activity in C57BL6/J mouse model of TLR3-induced acute airway inflammation assessed as inhibition of elevated total cells in BALF at 10 mg/kg, po pre-treated 1 day before poly(I:C) stimulation followed by compound re-dosing at 10 mg/kg, po before another poly(I:C) stimulation and measured after 1 day post last poly(I:C) stimulation. It is filed as functional, organism-based. The essentials:
as §4

The target of data set [10] is Bromodomain-containing protein 4 (Homo sapiens, UniProt O60885). Kind of data set: Inhibition of BRD4 in poly(I:C)-stimulated human SAECs assessed as reduction in H3K122Ac levels at 10 uM pre-incubated for 24 hrs before poly(I:C) stimulation for 4 hrs by immunofluorescence staining.
For data set [11], the system named is Mus musculus. Nature of the data set: In-vivo inhibition of BRD4 in C57BL6/J mouse model of TLR3-induced acute airway inflammation assessed as reduction in H3K122Ac levels in lung at 10 mg/kg, ip pre-treated 1 day before poly(I:C) stimulation followed by compound re-dosing at 10 mg/kg, ip before another poly(I:C) stimulation and measured after 1 day post last poly(I:C) stimulation by immunofluorescence staining. It is filed as functional, organism-based. The procedure, abridged: as §3

Data set [12] is described as follows: Cmax in Sprague-Dawley rat at 10 mg/kg, iv measured after 2 to 26 hrs. Set-up: dose 10 mg/kg, route intravenous. It is filed as ADME, organism-based. The note with it: in vivo.
Data set [13] is described as follows: Aqueous solubility in water incubated at 25 degC for 24 hrs by HPLC analysis. The note with it: buffer. It is filed as physicochemical. The essentials:
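Compound suspension was shaken at 25 °C for 24 h, then centrifuged and the supernatant filtered. Supernatant was quantified by C18 reverse-phase HPLC against a one-point calibration of a known concentration.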

The test system of data set [14] is Mus musculus. Kind of data set: Antiinflammatory activity in C57BL6/J mouse model of TLR3-induced acute airway inflammation assessed as inhibition of elevated KC levels in BALF at 10 mg/kg, ip pre-treated 1 day before poly(I:C) stimulation followed by compound re-dosing at 10 mg/kg, ip before another poly(I:C) stimulation and measured after 1 day post last poly(I:C) stimulation by cytokine Bio-Plex assay. It is filed as functional, organism-based. The procedure, abridged: as §1

Data set [15] is described as follows: Clearance in mouse liver microsomes. It is filed as ADME, Microsome. (Liver microsomes are vesicles of endoplasmic reticulum, rich in cytochrome P450 enzymes.)
Data set [16] can be described thus: Unbound fraction in human plasma at 2 uM. It is filed as ADME, cell-free.
For another data set, the target named is T1, CYP2B6 (Homo sapiens, UniProt P20813).
T1 sequence (P20813 whole entry): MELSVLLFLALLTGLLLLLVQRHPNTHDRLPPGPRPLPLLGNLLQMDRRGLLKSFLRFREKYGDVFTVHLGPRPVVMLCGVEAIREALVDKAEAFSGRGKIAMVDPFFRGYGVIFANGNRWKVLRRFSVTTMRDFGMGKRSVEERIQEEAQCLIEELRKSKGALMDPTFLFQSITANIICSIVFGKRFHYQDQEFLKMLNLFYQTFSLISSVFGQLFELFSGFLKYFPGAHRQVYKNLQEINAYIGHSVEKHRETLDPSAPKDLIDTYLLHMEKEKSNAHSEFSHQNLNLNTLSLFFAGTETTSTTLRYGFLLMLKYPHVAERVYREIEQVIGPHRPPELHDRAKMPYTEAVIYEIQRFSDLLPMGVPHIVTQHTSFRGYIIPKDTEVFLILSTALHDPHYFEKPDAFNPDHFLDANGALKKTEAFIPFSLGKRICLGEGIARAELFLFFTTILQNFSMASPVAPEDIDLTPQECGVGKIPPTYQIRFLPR
Kind of data set: Inhibition of CYP2B6 (unknown origin) at 10 uM relative to control. It is filed as ADME.

Activity calls are given as the source filed them. The calls are words filed in the database; no cut-off is given here. A value given as a limit tells only on which side of the number the result lay.

Regarding `COc1cc(OC)c2c(=O)cc(-c3cc(C)c(OC[C@H](O)CN4CCCCC4)c(C)c3)oc2c1`, the inhibition result with Mus musculus [1], with Mus musculus [3], in the data set on Mus musculus [4], in the data set on Mus musculus [5], with Mus musculus [6] and in the data set with Mus musculus [8] was “Active” throughout. In addition, the inhibition entry (in the data set on Mus musculus [9]; in [10]; with Mus musculus [11]; in the data set with Mus musculus [14]) was “Active” throughout. The highest concentration (Cmax) in data set [2] was 575 ng/mL; in [12], 2860 ng/mL. This compound also came in with an AUC(0-t) in [7] of 6760 ng·h/mL. The solubility in [13] was > 50 mg/mL.

In turn, `COc1cc(OC)c2c(=O)cc(-c3cc(C)c(OC[C@H](O)CN4CCN(C)CC4)c(C)c3)oc2c1` had a CLH in data set [15] of 25 µL/min/mg. Moreover, the inhibition result with Mus musculus [1], with Mus musculus [3], in the data set with Mus musculus [4], in the data set on Mus musculus [5], in the data set with Mus musculus [6] and in the data set with Mus musculus [8] was “Active” each time. The inhibition entry in the data set with Mus musculus [9], in the data set with Mus musculus [11] and with Mus musculus [14] was “Active” throughout. For the same compound, the Cmax amounted to 606 ng/mL in [2] and 2090 ng/mL in [12]. Also, the Fu in [16] amounted to 17%. The inhibition at 10 µM at CYP2B6 was determined as 27%. Besides, in [7], the AUC(0-t) is 7030 ng·h/mL. Further, in data set [13], the solubility is > 50 mg/mL.

Broadly, the inhibition is the percentage by which the read-out fell short of the control. What is called Cmax is the maximum level reached in the sampled fluid or tissue. The AUC(0-t) is exposure summed from dosing to a finite time, without extrapolation to infinity. A higher AUC(0-t) goes with high exposure. By solubility is commonly meant the concentration that dissolves in the medium under given conditions.
